Results as given in ChEMBL document CHEMBL4706538, “Novel pleuromutilin derivatives with substituted 6-methylpyrimidine: Design, synthesis and antibacterial evaluation” (2020).
≈ marks a conversion by molar mass, not a printed value.

Key:
Type in all cases: functional
Conditions in all cases: time 18-24 hrs
[1] = system: Staphylococcus epidermidis; assay: Antibacterial activity against Staphylococcus epidermidis ATCC 51625 measured after 18 to 24 hrs by microtiter dilution method
In short: (§1)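 Compounds were taken up in 25% DMSO at 64 μg/mL and serially diluted two-fold in water (11 dilutions). Log-phase bacteria grown in MHB were diluted to 10^5-10^6 CFU/mL and mixed 1:1 with the dilutions. Plates were incubated at 37 °C for 18-24 h. MIC was the lowest concentration giving no growth by OD492, averaged over three independent experiments.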

[2] = system: Streptococcus dysgalactiae; assay: Antibacterial activity against Streptococcus dysgalactiae measured after 18 to 24 hrs by microtiter dilution method; in short: as §1
[3] = system: Streptococcus agalactiae; assay: Antibacterial activity against Streptococcus agalactiae measured after 18 to 24 hrs by microtiter dilution method; in short: as §1
[4] = system: Enterococcus faecalis; assay: Antibacterial activity against Enterococcus faecalis measured after 18 to 24 hrs by microtiter dilution method; in short: as §1
[5] = system: Escherichia coli; assay: Antibacterial activity against Escherichia coli CICC 10389 measured after 18 to 24 hrs by microtiter dilution method; in short: as §1
[6] = system: Pasteurella multocida; assay: Antibacterial activity against Pasteurella multocida CVCC 1659 measured after 18 to 24 hrs by microtiter dilution method; in short: as §1
[7] = system: Staphylococcus aureus; assay: Antibacterial activity against Staphylococcus aureus BNCC 337371 measured after 18 to 24 hrs by microtiter dilution method; in short: as §1
[8] = system: Staphylococcus aureus; assay: Antibacterial activity against Staphylococcus aureus ATCC 25923 measured after 18 to 24 hrs by microtiter dilution method; in short: as §1

SMILES | MIC [1] [µM] | MIC [2] [µM] | MIC [3] [µM] | MIC [4] [µM] | MIC [5] [µM] | MIC [6] [µM] | MIC [7] [µM] | MIC [8] [µM]
C=C[C@]1(C)C[C@@H](OC(=O)CSc2nc(C)cc(N(C)C)n2)[C@@]2(C)[C@H](C)CC[C@]3(CCC(=O)[C@H]32)[C@@H](C)[C@@H]1O | 0.24 (≈ 0.127 µg/mL) | 0.12 (≈ 0.0636 µg/mL) | 0.12 (≈ 0.0636 µg/mL) | 15.1 (≈ 8 µg/mL) | > 60.5 | 30.2 (≈ 16 µg/mL) | 0.24 (≈ 0.127 µg/mL) | 0.12 (≈ 0.0636 µg/mL)
C=C[C@]1(C)C[C@@H](OC(=O)CSc2nc(C)cc(OC)n2)[C@@]2(C)[C@H](C)CC[C@]3(CCC(=O)[C@H]32)[C@@H](C)[C@@H]1O | 0.24 (≈ 0.124 µg/mL) | 0.12 (≈ 0.062 µg/mL) | 0.24 (≈ 0.124 µg/mL) | 31 (≈ 16 µg/mL) | > 62 | 62 (≈ 32 µg/mL) | 0.24 (≈ 0.124 µg/mL) | 0.24 (≈ 0.124 µg/mL)
C=C[C@]1(C)C[C@@H](OC(=O)CSc2nc(C)cc(OCC)n2)[C@@]2(C)[C@H](C)CC[C@]3(CCC(=O)[C@H]32)[C@@H](C)[C@@H]1O | 0.24 (≈ 0.127 µg/mL) | 0.12 (≈ 0.0637 µg/mL) | 0.24 (≈ 0.127 µg/mL) | 15.1 (≈ 8.01 µg/mL) | > 60.4 | > 60.4 | 0.12 (≈ 0.0637 µg/mL) | 0.12 (≈ 0.0637 µg/mL)
C=C[C@]1(C)C[C@@H](OC(=O)CSc2nc(C)cc(OC(C)C)n2)[C@@]2(C)[C@H](C)CC[C@]3(CCC(=O)[C@H]32)[C@@H](C)[C@@H]1O | 0.46 (≈ 0.251 µg/mL) | 0.92 (≈ 0.501 µg/mL) | 0.23 (≈ 0.125 µg/mL) | 58.8 (≈ 32 µg/mL) | > 58.8 | > 58.8 | 0.23 (≈ 0.125 µg/mL) | 0.46 (≈ 0.251 µg/mL)
C=C[C@]1(C)C[C@@H](OC(=O)CSc2nc(C)cc(OCCN)n2)[C@@]2(C)[C@H](C)CC[C@]3(CCC(=O)[C@H]32)[C@@H](C)[C@@H]1O | 0.92 (≈ 0.502 µg/mL) | 0.23 (≈ 0.126 µg/mL) | 0.46 (≈ 0.251 µg/mL) | 58.7 (≈ 32 µg/mL) | > 58.7 | > 58.7 | 0.92 (≈ 0.502 µg/mL) | 0.92 (≈ 0.502 µg/mL)
C=C[C@]1(C)C[C@@H](OC(=O)CS[C@@H]2C[C@H]3CC[C@@H](C2)N3C)[C@@]2(C)[C@H](C)CC[C@]3(CCC(=O)[C@H]32)[C@@H](C)[C@@H]1O | 0.12 (≈ 0.0621 µg/mL) | 0.06 (≈ 0.0311 µg/mL) | 0.06 (≈ 0.0311 µg/mL) | 15.4 (≈ 8 µg/mL) | 30.9 (≈ 16 µg/mL) | 0.97 (≈ 0.502 µg/mL) | 0.12 (≈ 0.0621 µg/mL) | 0.24 (≈ 0.124 µg/mL)
C=C[C@]1(C)C[C@@H](OC(=O)CSc2nc(C)cc(OCCCC)n2)[C@@]2(C)[C@H](C)CC[C@]3(CCC(=O)[C@H]32)[C@@H](C)[C@@H]1O | 1.79 (≈ 1 µg/mL) | 0.45 (≈ 0.251 µg/mL) | 0.9 (≈ 0.503 µg/mL) | 57.3 (≈ 32 µg/mL) | > 57.3 | > 57.3 | 3.58 (≈ 2 µg/mL) | 1.79 (≈ 1 µg/mL)
C=C[C@]1(C)C[C@@H](OC(=O)CSc2nc(C)cc(N(CC)CC)n2)[C@@]2(C)[C@H](C)CC[C@]3(CCC(=O)[C@H]32)[C@@H](C)[C@@H]1O | 0.45 (≈ 0.251 µg/mL) | 0.22 (≈ 0.123 µg/mL) | 0.11 (≈ 0.0614 µg/mL) | 28.7 (≈ 16 µg/mL) | > 57.4 | 57.4 (≈ 32 µg/mL) | 0.45 (≈ 0.251 µg/mL) | 0.22 (≈ 0.123 µg/mL)

The remaining lines, values ahead:

MIC [1] [µM] | MIC [2] [µM] | MIC [3] [µM] | MIC [4] [µM] | MIC [5] [µM] | MIC [6] [µM] | MIC [7] [µM] | MIC [8] [µM] | SMILES
0.43 (≈ 0.251 µg/mL) | 0.43 (≈ 0.251 µg/mL) | 0.11 (≈ 0.0643 µg/mL) | 54.8 (≈ 32 µg/mL) | > 54.8 | 54.8 (≈ 32 µg/mL) | 0.43 (≈ 0.251 µg/mL) | 0.43 (≈ 0.251 µg/mL) | C=C[C@]1(C)C[C@@H](OC(=O)CSc2nc(C)cc(N3CCN(C)CC3)n2)[C@@]2(C)[C@H](C)CC[C@]3(CCC(=O)[C@H]32)[C@@H](C)[C@@H]1O
0.22 (≈ 0.126 µg/mL) | 0.05 (≈ 0.0285 µg/mL) | 0.11 (≈ 0.0628 µg/mL) | 14 (≈ 8.01 µg/mL) | > 56.1 | 28.1 (≈ 16 µg/mL) | 0.11 (≈ 0.0628 µg/mL) | 0.11 (≈ 0.0628 µg/mL) | C=C[C@]1(C)C[C@@H](OC(=O)CSc2nc(C)cc(N3CCNCC3)n2)[C@@]2(C)[C@H](C)CC[C@]3(CCC(=O)[C@H]32)[C@@H](C)[C@@H]1O
0.42 (≈ 0.252 µg/mL) | 0.42 (≈ 0.252 µg/mL) | 0.84 (≈ 0.504 µg/mL) | 53.5 (≈ 32.1 µg/mL) | > 53.5 | 53.5 (≈ 32.1 µg/mL) | 0.84 (≈ 0.504 µg/mL) | 0.21 (≈ 0.126 µg/mL) | C=C[C@]1(C)C[C@@H](OC(=O)CSc2nc(C)cc(N3CCC(CO)CC3)n2)[C@@]2(C)[C@H](C)CC[C@]3(CCC(=O)[C@H]32)[C@@H](C)[C@@H]1O
0.11 (≈ 0.0629 µg/mL) | 0.22 (≈ 0.126 µg/mL) | 0.11 (≈ 0.0629 µg/mL) | 28 (≈ 16 µg/mL) | > 56 | 14 (≈ 8 µg/mL) | 0.22 (≈ 0.126 µg/mL) | 0.11 (≈ 0.0629 µg/mL) | C=C[C@]1(C)C[C@@H](OC(=O)CSc2nc(C)cc(N3CC[C@@H](O)C3)n2)[C@@]2(C)[C@H](C)CC[C@]3(CCC(=O)[C@H]32)[C@@H](C)[C@@H]1O
0.21 (≈ 0.123 µg/mL) | 0.11 (≈ 0.0644 µg/mL) | 0.05 (≈ 0.0293 µg/mL) | 27.3 (≈ 16 µg/mL) | > 54.7 | 27.3 (≈ 16 µg/mL) | 0.21 (≈ 0.123 µg/mL) | 0.21 (≈ 0.123 µg/mL) | C=C[C@]1(C)C[C@@H](OC(=O)CSc2nc(C)cc(N3CCC[C@@H](O)C3)n2)[C@@]2(C)[C@H](C)CC[C@]3(CCC(=O)[C@H]32)[C@@H](C)[C@@H]1O
0.21 (≈ 0.126 µg/mL) | 0.05 (≈ 0.03 µg/mL) | 0.05 (≈ 0.03 µg/mL) | 26.7 (≈ 16 µg/mL) | > 53.5 | 26.7 (≈ 16 µg/mL) | 0.21 (≈ 0.126 µg/mL) | 0.1 (≈ 0.06 µg/mL) | C=C[C@]1(C)C[C@@H](OC(=O)CSc2nc(C)cc(N3CCC[C@H](CO)C3)n2)[C@@]2(C)[C@H](C)CC[C@]3(CCC(=O)[C@H]32)[C@@H](C)[C@@H]1O
0.25 (≈ 0.126 µg/mL) | 0.12 (≈ 0.0603 µg/mL) | 0.12 (≈ 0.0603 µg/mL) | 16 (≈ 8.02 µg/mL) | > 63.8 | 7.95 (≈ 4 µg/mL) | 0.25 (≈ 0.126 µg/mL) | 0.25 (≈ 0.126 µg/mL) | C=C[C@]1(C)C[C@@H](OC(=O)CSc2nc(C)cc(O)n2)[C@@]2(C)[C@H](C)CC[C@]3(CCC(=O)[C@H]32)[C@@H](C)[C@@H]1O
0.21 (≈ 0.123 µg/mL) | 0.11 (≈ 0.0644 µg/mL) | 0.11 (≈ 0.0644 µg/mL) | 13.7 (≈ 8.01 µg/mL) | > 54.7 | 27.3 (≈ 16 µg/mL) | 0.21 (≈ 0.123 µg/mL) | 0.21 (≈ 0.123 µg/mL) | C=C[C@]1(C)C[C@@H](OC(=O)CSc2nc(C)cc(N3CCC(O)CC3)n2)[C@@]2(C)[C@H](C)CC[C@]3(CCC(=O)[C@H]32)[C@@H](C)[C@@H]1O
0.2 (≈ 0.123 µg/mL) | 0.1 (≈ 0.0615 µg/mL) | 0.1 (≈ 0.0615 µg/mL) | 26 (≈ 16 µg/mL) | > 52.1 | 26 (≈ 16 µg/mL) | 0.41 (≈ 0.252 µg/mL) | 0.1 (≈ 0.0615 µg/mL) | C=C[C@]1(C)C[C@@H](OC(=O)CSc2nc(C)cc(N3CCN(CCO)CC3)n2)[C@@]2(C)[C@H](C)CC[C@]3(CCC(=O)[C@H]32)[C@@H](C)[C@@H]1O
0.2 (≈ 0.123 µg/mL) | 0.05 (≈ 0.0307 µg/mL) | 0.05 (≈ 0.0307 µg/mL) | 26.1 (≈ 16 µg/mL) | > 52.2 | 52.2 (≈ 32 µg/mL) | 0.2 (≈ 0.123 µg/mL) | 0.1 (≈ 0.0614 µg/mL) | C=C[C@]1(C)C[C@@H](OC(=O)CSc2nc(C)cc(N3CCC(CCO)CC3)n2)[C@@]2(C)[C@H](C)CC[C@]3(CCC(=O)[C@H]32)[C@@H](C)[C@@H]1O
